From ChEMBL document CHEMBL1156975, “Discovery and SAR of potent, orally available 2,8-diaryl-quinoxalines as a new class of JAK2 inhibitors” (Bioorg Med Chem Lett, 2010)
In brackets after ≈: the same amount, converted by molar mass.

What was measured:
[1] = biological target: Tyrosine-protein kinase JAK1 (Homo sapiens, UniProt P23458); experiment: Inhibition of recombinant GST tagged JAK1 protein after 60 mins using FITC-Ahx-KKSRGDYMTMQIG-NH2 substrate
[2] = biological target: Non-receptor tyrosine-protein kinase TYK2 (Homo sapiens, UniProt P29597); experiment: Inhibition of recombinant GST tagged TYK2 protein after 60 mins using FITC-Ahx-KKSRGDYMTMQIG-NH2 substrate
Sequence of Non-receptor tyrosine-protein kinase TYK2 (P29597 whole entry): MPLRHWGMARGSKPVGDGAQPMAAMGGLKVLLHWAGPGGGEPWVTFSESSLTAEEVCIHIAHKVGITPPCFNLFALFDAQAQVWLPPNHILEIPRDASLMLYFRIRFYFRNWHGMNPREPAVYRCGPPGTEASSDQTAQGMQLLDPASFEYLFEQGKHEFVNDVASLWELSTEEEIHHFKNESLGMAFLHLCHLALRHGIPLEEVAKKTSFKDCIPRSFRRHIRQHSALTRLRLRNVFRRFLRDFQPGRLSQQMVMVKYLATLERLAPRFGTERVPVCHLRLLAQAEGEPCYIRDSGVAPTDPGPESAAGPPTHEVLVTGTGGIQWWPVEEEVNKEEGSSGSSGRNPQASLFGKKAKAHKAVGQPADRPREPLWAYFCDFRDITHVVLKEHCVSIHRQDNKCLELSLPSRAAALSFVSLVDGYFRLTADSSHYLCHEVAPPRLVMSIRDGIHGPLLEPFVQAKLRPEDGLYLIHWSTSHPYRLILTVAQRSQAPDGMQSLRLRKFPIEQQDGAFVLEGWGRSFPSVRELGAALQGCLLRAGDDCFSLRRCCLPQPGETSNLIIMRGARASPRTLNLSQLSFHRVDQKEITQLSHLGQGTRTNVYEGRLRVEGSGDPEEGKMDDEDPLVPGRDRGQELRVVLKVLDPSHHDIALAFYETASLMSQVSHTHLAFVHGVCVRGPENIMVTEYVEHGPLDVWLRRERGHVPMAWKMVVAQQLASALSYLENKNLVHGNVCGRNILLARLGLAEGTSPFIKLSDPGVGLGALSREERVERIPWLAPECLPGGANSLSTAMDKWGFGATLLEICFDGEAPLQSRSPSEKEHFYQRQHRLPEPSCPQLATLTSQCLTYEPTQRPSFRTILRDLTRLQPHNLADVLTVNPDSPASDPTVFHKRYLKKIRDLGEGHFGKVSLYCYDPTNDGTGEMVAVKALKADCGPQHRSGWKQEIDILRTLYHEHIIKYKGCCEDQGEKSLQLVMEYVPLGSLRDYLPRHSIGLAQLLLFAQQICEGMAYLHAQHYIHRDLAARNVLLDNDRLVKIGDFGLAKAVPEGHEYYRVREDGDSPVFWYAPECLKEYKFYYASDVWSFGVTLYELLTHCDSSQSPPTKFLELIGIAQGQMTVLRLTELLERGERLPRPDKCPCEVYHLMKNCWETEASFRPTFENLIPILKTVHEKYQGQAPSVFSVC

[3] = biological target: Tyrosine-protein kinase JAK2 (Homo sapiens, UniProt O60674)
Sequence of Tyrosine-protein kinase JAK2 (O60674 whole entry): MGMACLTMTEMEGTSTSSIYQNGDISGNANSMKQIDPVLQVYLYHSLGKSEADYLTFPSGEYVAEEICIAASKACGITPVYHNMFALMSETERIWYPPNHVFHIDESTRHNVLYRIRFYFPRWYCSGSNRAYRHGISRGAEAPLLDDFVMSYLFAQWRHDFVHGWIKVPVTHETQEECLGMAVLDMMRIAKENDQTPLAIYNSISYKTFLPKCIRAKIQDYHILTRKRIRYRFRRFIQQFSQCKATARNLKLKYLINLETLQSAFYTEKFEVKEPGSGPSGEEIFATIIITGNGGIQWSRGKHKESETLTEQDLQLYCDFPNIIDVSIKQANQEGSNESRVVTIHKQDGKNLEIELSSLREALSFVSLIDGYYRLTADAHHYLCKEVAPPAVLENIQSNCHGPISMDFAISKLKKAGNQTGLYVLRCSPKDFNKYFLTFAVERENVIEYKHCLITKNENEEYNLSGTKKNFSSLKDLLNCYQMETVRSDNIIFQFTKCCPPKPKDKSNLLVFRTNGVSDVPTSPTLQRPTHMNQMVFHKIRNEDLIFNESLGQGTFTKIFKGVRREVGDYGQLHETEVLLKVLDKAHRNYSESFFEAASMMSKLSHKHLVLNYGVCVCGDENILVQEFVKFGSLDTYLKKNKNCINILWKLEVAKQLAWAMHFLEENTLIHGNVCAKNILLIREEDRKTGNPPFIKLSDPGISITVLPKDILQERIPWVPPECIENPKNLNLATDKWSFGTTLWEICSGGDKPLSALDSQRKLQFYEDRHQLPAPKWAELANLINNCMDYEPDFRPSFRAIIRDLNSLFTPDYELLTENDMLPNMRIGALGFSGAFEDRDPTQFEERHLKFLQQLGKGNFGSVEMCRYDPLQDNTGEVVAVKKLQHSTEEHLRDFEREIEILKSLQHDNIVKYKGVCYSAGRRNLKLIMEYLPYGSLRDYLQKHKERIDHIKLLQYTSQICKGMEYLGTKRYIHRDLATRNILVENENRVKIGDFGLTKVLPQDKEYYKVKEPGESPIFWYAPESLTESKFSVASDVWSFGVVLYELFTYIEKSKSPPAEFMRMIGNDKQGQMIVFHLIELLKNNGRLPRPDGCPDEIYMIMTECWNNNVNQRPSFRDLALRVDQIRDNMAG

[4] = Tmax in rat at 3 mg/kg, po or 1 mg/kg, iv by MS/MS analysis; type: ADME, organism-based; settings: in vivo
Method in brief: (§1)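 Conscious, fed, permanently cannulated female rats, n=4; 1 mg/kg iv via femoral vein in 30% NMP/PEG200, and 3 mg/kg po by gavage in 50% aqueous PEG200, crossover with 48 h washout. Arterial blood was sampled for 48 h (iv) or 24 h (po), precipitated with CH3CN, and measured by C18 HPLC-MS/MS.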

[5] = Cmax in rat at 3 mg/kg, po or 1 mg/kg, iv by MS/MS analysis; type: ADME, organism-based; settings: in vivo; method in brief: as §1
[6] = Oral bioavailability in rat at 3 mg/kg after 24 hrs by MS/MS analysis; type: ADME, organism-based; settings: in vivo; method in brief: as §1
[7] = Partition coefficient, log P of the compound; type: physicochemical; settings: octanol/water
[8] = Dissociation constant, pKa of the compound; type: physicochemical
[9] = Growth inhibition of human SET2 cells expressing JAK2V617F mutant after 72 hrs by colorimetric WST1 assay; type: functional; settings: SET-2, 72 h
Method in brief: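 Megakaryoblastic SET-2 cells were grown in RPMI with 10% FCS, 2 mM L-glutamine and 1% penicillin/streptomycin. Cells were exposed to an 8-point compound concentration range for 72 h. Proliferation was read by WST-1 colorimetric viability, relative to DMSO vehicle controls.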

[10] = Aqueous solubility at pH 6.8; type: physicochemical
[11] = Clearance in rat at 1 mg/kg, iv after 48 hrs by MS/MS analysis; settings: in vivo
[12] = Volume of distribution at steady state in rat at 1 mg/kg, iv or 3 mg/kg, po by MS/MS analysis; type: ADME, organism-based; settings: in vivo, read-out: Vdss; method in brief: as §1
[13] = Half life in rat at 1 mg/kg, iv after 48 hrs by MS/MS analysis; settings: in vivo
[14] = AUC in rat at 1 mg/kg, iv after 48 hrs by MS/MS analysis; type: ADME, organism-based; set-up: time < 48 hr, dose 1 mg/kg, route intravenous; settings: plasma; method in brief: as §1
[15] = biological target: T1, Tyrosine-protein kinase JAK3 (Homo sapiens, UniProt P52333)
T1 sequence (P52333 whole entry): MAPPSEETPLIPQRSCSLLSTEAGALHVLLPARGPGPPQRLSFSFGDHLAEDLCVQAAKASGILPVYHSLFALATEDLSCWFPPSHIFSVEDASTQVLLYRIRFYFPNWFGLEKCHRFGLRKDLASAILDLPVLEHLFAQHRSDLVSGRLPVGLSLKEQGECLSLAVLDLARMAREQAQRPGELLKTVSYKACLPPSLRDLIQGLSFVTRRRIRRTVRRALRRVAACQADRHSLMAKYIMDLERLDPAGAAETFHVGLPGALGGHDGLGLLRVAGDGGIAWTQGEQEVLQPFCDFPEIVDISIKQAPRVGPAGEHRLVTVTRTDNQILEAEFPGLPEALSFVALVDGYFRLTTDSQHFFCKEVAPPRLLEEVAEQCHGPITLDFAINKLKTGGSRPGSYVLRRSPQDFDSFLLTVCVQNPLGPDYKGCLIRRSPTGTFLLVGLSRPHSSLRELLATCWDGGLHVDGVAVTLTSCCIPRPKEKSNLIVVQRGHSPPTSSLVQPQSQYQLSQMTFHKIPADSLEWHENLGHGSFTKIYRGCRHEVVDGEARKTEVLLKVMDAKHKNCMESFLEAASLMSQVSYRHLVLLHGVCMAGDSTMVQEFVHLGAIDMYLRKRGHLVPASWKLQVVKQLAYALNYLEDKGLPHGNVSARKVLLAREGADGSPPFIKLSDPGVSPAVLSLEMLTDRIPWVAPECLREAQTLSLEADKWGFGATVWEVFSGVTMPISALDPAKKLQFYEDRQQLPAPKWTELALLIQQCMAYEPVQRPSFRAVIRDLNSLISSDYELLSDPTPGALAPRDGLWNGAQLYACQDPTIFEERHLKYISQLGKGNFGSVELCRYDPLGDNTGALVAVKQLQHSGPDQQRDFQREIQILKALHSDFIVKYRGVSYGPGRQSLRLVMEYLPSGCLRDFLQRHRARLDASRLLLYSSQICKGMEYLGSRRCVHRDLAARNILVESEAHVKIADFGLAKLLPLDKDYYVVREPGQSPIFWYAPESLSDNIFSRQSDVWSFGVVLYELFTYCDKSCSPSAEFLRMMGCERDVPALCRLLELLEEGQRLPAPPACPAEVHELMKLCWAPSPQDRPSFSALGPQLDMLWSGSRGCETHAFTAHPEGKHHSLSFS

[16] = biological target: Tyrosine-protein kinase ABL1 (Homo sapiens, UniProt P00519)
Sequence of Tyrosine-protein kinase ABL1 (P00519 whole entry): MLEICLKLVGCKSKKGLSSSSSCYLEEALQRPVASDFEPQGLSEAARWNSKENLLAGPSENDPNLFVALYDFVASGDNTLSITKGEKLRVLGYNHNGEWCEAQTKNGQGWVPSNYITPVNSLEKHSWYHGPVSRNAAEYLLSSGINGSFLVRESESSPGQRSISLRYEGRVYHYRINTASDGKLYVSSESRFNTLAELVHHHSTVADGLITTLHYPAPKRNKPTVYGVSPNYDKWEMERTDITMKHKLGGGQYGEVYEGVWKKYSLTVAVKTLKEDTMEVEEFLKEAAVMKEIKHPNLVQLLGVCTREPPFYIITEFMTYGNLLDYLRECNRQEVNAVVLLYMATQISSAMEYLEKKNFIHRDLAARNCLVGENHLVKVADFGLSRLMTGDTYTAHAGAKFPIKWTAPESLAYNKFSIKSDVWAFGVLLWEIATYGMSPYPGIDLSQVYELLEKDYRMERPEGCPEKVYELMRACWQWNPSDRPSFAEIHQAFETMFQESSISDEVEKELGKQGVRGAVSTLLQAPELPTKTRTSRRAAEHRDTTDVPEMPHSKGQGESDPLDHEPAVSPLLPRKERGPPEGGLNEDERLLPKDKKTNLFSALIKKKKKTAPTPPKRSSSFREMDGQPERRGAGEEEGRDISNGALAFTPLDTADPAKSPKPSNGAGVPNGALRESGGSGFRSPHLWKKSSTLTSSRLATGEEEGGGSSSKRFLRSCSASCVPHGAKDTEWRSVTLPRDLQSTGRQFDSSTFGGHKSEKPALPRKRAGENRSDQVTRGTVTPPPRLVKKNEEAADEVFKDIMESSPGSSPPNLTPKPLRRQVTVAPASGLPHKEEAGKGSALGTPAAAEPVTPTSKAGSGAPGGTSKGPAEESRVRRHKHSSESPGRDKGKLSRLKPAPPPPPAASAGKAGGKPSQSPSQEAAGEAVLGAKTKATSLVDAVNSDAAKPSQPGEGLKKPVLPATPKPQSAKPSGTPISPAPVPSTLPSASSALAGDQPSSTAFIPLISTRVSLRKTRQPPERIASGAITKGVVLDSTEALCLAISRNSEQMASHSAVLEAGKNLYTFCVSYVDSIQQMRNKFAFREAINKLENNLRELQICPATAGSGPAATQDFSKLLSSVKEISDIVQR

[17] = Volume of distribution in iv dosed rat; type: ADME, organism-based; settings: in vivo
Method in brief: (§2)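 Conscious rats given an iv bolus, then oral dosing at 3 mg/kg as a suspension in 0.5% carboxymethyl cellulose in bidistilled water. Clearance, volume of distribution, terminal half-life, oral AUC and bioavailability were derived.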

[18] = Terminal half life in iv dosed rat; type: ADME, organism-based; settings: in vivo, read-out: beta t1/2 (converted); method in brief: as §2
Rattus norvegicus [19] = experiment: AUC in rat at 3 mg/kg, po; type: ADME, organism-based, Plasma; set-up: dose 3 mg/kg, route oral; settings: in vivo; method in brief: as §2
Rattus norvegicus [20] = experiment: Oral bioavailability in rat at 3 mg/kg; type: ADME, organism-based; settings: in vivo; method in brief: as §2

Sequence of Tyrosine-protein kinase JAK1 (P23458 whole entry): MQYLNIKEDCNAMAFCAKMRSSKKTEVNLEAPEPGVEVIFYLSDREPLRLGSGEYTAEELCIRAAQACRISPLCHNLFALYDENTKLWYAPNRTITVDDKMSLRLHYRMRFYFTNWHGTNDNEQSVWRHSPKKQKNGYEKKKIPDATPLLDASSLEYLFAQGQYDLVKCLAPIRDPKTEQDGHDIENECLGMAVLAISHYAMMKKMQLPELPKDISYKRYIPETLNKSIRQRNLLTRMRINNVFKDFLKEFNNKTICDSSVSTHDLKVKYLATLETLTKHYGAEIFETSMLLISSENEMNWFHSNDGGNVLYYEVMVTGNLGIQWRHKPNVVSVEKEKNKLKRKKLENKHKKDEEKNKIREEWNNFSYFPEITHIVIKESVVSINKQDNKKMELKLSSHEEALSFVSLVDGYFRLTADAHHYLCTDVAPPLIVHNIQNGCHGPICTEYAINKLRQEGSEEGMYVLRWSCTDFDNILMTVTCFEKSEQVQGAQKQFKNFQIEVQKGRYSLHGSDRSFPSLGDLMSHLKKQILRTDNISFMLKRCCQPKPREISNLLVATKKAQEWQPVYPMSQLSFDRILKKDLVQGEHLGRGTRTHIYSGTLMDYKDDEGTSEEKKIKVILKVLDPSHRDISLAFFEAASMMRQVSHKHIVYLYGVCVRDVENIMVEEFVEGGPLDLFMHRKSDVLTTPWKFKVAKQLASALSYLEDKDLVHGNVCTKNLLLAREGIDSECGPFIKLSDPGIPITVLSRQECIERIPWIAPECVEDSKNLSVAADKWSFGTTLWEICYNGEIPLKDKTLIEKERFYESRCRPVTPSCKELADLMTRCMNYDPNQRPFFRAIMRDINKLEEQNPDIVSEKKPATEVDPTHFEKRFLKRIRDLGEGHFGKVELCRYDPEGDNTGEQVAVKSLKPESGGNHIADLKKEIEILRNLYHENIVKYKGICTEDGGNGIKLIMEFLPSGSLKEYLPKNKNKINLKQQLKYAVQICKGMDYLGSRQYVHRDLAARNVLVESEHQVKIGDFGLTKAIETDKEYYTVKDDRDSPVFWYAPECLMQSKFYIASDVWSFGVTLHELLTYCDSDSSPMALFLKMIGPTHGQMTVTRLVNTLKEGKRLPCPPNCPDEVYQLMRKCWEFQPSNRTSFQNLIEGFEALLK

| IC50 [1] | IC50 [2] | IC50 [3] | IC50 [15] | SMILES | GI50 [9] | other results |
| --- | --- | --- | --- | --- | --- | --- |
| 460 nM | 1400 nM | 20 nM |  | COc1cc(-c2cnc3cccc(-c4ccc(C(=O)N5CCOCC5)c(C)c4)c3n2)cc(OC)c1OC |  |  |
| 250 nM | 2200 nM | 20 nM |  | COc1cc(-c2cnc3cccc(-c4ccc(CN5CCOCC5)c(F)c4)c3n2)cc(OC)c1OC |  |  |
| 28 nM | 94 nM | 4.3 nM | 166 nM | CN1CCN(c2ccc(-c3cnc4cccc(-c5cc(F)c(CN6CCOCC6)c(F)c5)c4n3)cc2)CC1 | 152 nM | Tmax [4]: 5.8 h; Cmax [5]: 74 nM; bioavailability [6]: 100%; logP [7]: 4; pKa [8]: 4.5; solubility [10]: 4 µg/mL (≈ 7.76 µM); clearance at 48 h [11]: 19 mL/min/kg; Vd [12]: 18.9 L/kg; half-life at 48 h [13]: 13.4 h; AUC at 48 h [14]: 1.65 µM·h |
| 1200 nM | 4200 nM | 685 nM | 2700 nM | COc1cc(-c2cnc3cccc(-c4ccc(CN5CCOCC5)cc4C)c3n2)cc(OC)c1OC |  |  |
| 4700 nM | 9300 nM |  | 9900 nM | COc1cc(-c2cnc3cccc(-c4ccc(CN5CCOCC5)cc4F)c3n2)cc(OC)c1OC |  |  |
| 362 nM | 439 nM |  | 408 nM | Cc1cc(-c2cccc3ncc(-c4ccc(C(=O)N5CCOCC5)c(C)c4)nc23)ccc1CN1CCOCC1 |  |  |
| 98 nM | 520 nM |  |  | COc1cc(-c2cnc3cccc(-c4ccc(CN5CCS(=O)(=O)CC5)cc4)c3n2)cc(OC)c1OC |  |  |
| > 10000 nM | > 10000 nM | 4200 nM | > 10000 nM | COc1cc(-c2cnc3cc(C)cc(-c4ccc(CC(=O)N5CCS(=O)(=O)CC5)cc4)c3n2)cc(OC)c1OC |  |  |
| 940 nM | > 10000 nM | 101 nM | > 10000 nM | COc1cc(-c2cnc3cc(F)cc(-c4ccc(CC(=O)N5CCOCC5)cc4)c3n2)cc(OC)c1OC |  |  |
| 390 nM | 2900 nM |  |  | COc1cc(-c2cnc3cccc(-c4ccc(C(=O)N5CCOCC5)cc4)c3n2)cc(OC)c1OC |  |  |
| 89 nM |  | 7.1 nM | 232 nM | Cc1cc(-c2cnc3cccc(-c4ccc(CN5CCS(=O)(=O)CC5)cc4)c3n2)ccc1C(=O)N1CCN(C)CC1 | 96 nM | logP [7]: 2.8; pKa [8]: 3.9 |
| 1500 nM | > 10000 nM |  | > 10000 nM | COc1cc(-c2cnc3cccc(-c4ccc(CN5CCOCC5)cc4)c3n2)cc(OC)c1OC |  |  |
| 190 nM | 520 nM | 12.5 nM | 630 nM | Cc1cc(-c2cnc3cccc(-c4ccc(CN5CCOCC5)c(F)c4)c3n2)ccc1C(=O)N1CCOCC1 | 226 nM |  |
| 82 nM | 86 nM | 6.8 nM | 230 nM | CN1CCN(c2ccc(-c3cnc4cccc(-c5cc(F)c(CN6CCS(=O)(=O)CC6)c(F)c5)c4n3)cn2)CC1 | 98 nM | Tmax [4]: 8 h; Cmax [5]: 47 nM; bioavailability [6]: 100%; logP [7]: 3.8; pKa [8]: 3.6; solubility [10]: 4 µg/mL (≈ 7.08 µM); clearance at 48 h [11]: 39 mL/min/kg; Vd [12]: 13.2 L/kg; half-life at 48 h [13]: 4.8 h; AUC at 48 h [14]: 0.76 µM·h |
|  |  |  |  | Fc1cc(-c2cccc3ncc(-c4cnn(C5CCNCC5)c4)nc23)cc(F)c1CN1CCOCC1 | 88 nM | Tmax [4]: 7 h; Cmax [5]: 16 nM; bioavailability [6]: 31%; pKa [8]: 5.5; solubility [10]: > 1500 µg/mL; Vd [12]: 33 L/kg; AUC at 48 h [14]: 1.47 µM·h; IC50 [16]: 80 nM |
| 60 nM | 120 nM | 3.1 nM | 130 nM | Cc1cc(-c2cnc3cccc(-c4cc(F)c(CN5CCOCC5)c(F)c4)c3n2)ccc1C(=O)N1CCOCC1 | 135 nM |  |
| 91 nM |  | 13 nM |  | COc1cc(-c2cnc3cccc(-c4ccc(CC(=O)N5CCOCC5)cc4)c3n2)cc(OC)c1OC | 228 nM |  |
| 1850 nM | 7130 nM |  |  | COc1cc(-c2cnc3cccc(-c4ccc(CN5CCOCC5)c(C)c4)c3n2)cc(OC)c1OC |  |  |
| 35 nM | 340 nM |  |  | COc1cc(-c2cnc3cccc(-c4ccc(CC(=O)N5CCS(=O)(=O)CC5)cc4)c3n2)cc(OC)c1OC | 119 nM |  |
| 130 nM | 640 nM |  | 1300 nM | CNS(=O)(=O)c1ccc(-c2cccc3ncc(-c4cc(OC)c(OC)c(OC)c4)nc23)cc1 |  | Vd [17]: 6.75 L/kg; half-life [18]: 1.69 h; AUC (Rattus norvegicus [19]): 4 µg·min/mL; F (Rattus norvegicus [20]): 34% |
